Consider 13 compounds from ChEMBL document CHEMBL4325822, “Discovery of a tetrazolyl β-carboline with in vitro and in vivo osteoprotective activity under estrogen-deficient conditions” (Medchemcomm, 2018).

pEC50: −log10 of the molar value. Activity calls are given as the source filed them. No cut-off for these calls is given here.

Tested on in one data set: not listed separately
The data set is described as follows: Increase in BMP2 mRNA expression in Sprague-Dawley rat calvarial osteoblasts at 100 pM by RT-PCR method relative to control. In kind it is functional, Calvarial osteoblast.
Details: not given
In outline: (§1)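 Primary calvarial osteoblasts were lysed in TRIzol after treatment, and total RNA was extracted. Transcripts were quantified by real-time PCR using the comparative CT (ΔΔCT) method.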
`COC(=O)c1cc2c([nH]c3ccccc32)c(C(c2nnnn2C(C)(C)C)N2CCN(c3ncccn3)CC2)n1` (stereo not drawn): the “fold change (FC)” value is on record as 1.8 - 4.6.

As for `CCOC(=O)c1cc2c([nH]c3ccccc32)c(C=O)n1`, the “fold change (FC)” value is given as 1.8 - 4.6.

The next data set concerns Calvarial osteoblast. As to the kind of experiment: Cytotoxicity against Sprague-Dawley rat calvarial osteoblasts assessed as reduction in cell viability at 0.000001 to 1 uM after 48 hrs by MTT assay. The format is cell-based.
Details: not given
In outline: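 Osteoblasts came from pooled calvaria of 1-2-day-old Sprague-Dawley pups, isolated by sequential dispase/collagenase digestion. Cells were exposed to compound at 1 pM to 1 µM for 48 h, and viability was measured by MTT.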
For orientation: Tetrazolium dyes change colour on reduction, which living cells bring about.
Regarding `COC(=O)c1cc2c([nH]c3ccccc32)c(C(c2nnnn2C(C)(C)C)N2CCN(c3ncccn3)CC2)n1` (stereo not drawn), the Activity entry is “Non-Toxic”.

Turning to `CCOC(=O)c1cc2c([nH]c3ccccc32)c(C=O)n1`, the Activity entry is “Non-Toxic”.

Tested on in a further data set: not listed separately
As to the kind of experiment: Increase in OCN mRNA expression in Sprague-Dawley rat calvarial osteoblasts at 100 pM by RT-PCR method relative to control. In kind it is functional, Calvarial osteoblast.
Details: not given
In outline: as §1
As to `COC(=O)c1cc2c([nH]c3ccccc32)c(C(c2nnnn2C(C)(C)C)N2CCN(c3ncccn3)CC2)n1` (stereo not drawn), the “fold change (FC)” value is 1.8 - 4.6.

Regarding `CCOC(=O)c1cc2c([nH]c3ccccc32)c(C=O)n1`, the “fold change (FC)” value is recorded as 1.8 - 4.6.

The next data set deals with Calvarial osteoblast. As to the kind of experiment: Osteogenic activity in Sprague-Dawley rat calvarial osteoblasts assessed as mineralized nodule formation at 100 pM after 21 days by alizarin red-S staining based colorimetric method. In kind it is functional.
Details: not given
The method in brief: (§2)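 Osteoblasts at 10,000–15,000 cells/cm² in duplicate plates, 21 days in differentiation medium, medium changed every 48 h. Cells fixed in 4% PFA, stained with alizarin red-S (40 mM, pH 4.5, 30 min) and photographed. Stain extracted with 10% acetic acid, pH brought to 4.5 with ammonium hydroxide, read at 405 nm, normalized to cell number.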
As for `COC(=O)c1cc2c([nH]c3ccccc32)c(C(c2nnnn2C(C)(C)C)N2CCN(c3ncccn3)CC2)n1` (stereo not drawn), the Activity is 48%.

For `CCOC(=O)c1cc2c([nH]c3ccccc32)c(C=O)n1`, the Activity is given as 20%.

The next data set has as its system Calvarial osteoblast. The data set is described as follows: Induction of osteoblast differentiation in Sprague-Dawley rat calvarial osteoblasts assessed as alkaline phosphatase activity at 10 nM after 48 hrs using PNPP as substrate by spectrophotometric method relative to control. The format is functional.
Details: not given
In outline: (§3)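 Calvarial osteoblasts at 2 × 10³ cells/well. Treated 48 h with varied concentrations in differentiation medium (5% charcoal-treated FBS, 10 mM β-glycerophosphate, 50 µg·mL⁻¹ ascorbic acid). Total ALP read with PNPP substrate at 405 nm. Cell-free wells check for compound interference with substrate or absorbance.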
The Emax is the greatest response seen or fitted, relative to the assay's reference. For `CCN1CCN(C(c2nc(C(=O)OC)cc3c2[nH]c2ccccc23)c2nnnn2C(C)(C)C)CC1` (stereo not drawn), the Emax result was “inactive”.

Tested on in a further data set: not listed separately
The data set is described as follows: Induction of osteoblast differentiation in Sprague-Dawley rat calvarial osteoblasts assessed as alkaline phosphatase activity after 48 hrs using PNPP as substrate by spectrophotometric method. In kind it is functional, cell-based. Particulars: Rattus norvegicus, Sprague-Dawley, Calvarial osteoblast, 48 h; read-out: EC50. The method in brief:
as §3
For orientation: pEC50 means the EC50 on a negative log10 scale, so that one unit is a factor of ten. On to `COC(=O)c1cc2c([nH]c3ccccc32)c(C(NCc2ccccc2)c2nnnn2C(C)(C)C)n1` (stereo not drawn), for which the pEC50 is 6.33.

In the case of `COC(=O)c1cc2c([nH]c3ccccc32)c(C(c2nnnn2C(C)(C)C)N2CCN(c3ncccn3)CC2)n1` (stereo not drawn), the pEC50 is 5.49.

Regarding `CCOC(=O)c1cc2c([nH]c3ccccc32)c(C=O)n1`, the pEC50 is 6.21.

Staying with this data set, now noted: calvarial osteoblast.
In the case of `CCOC(=O)c1cc2c([nH]c3ccccc32)c(C(c2nnnn2C(C)(C)C)N2CCOCC2)n1` (stereo not drawn), the EC50 entry was “Not Active”.

Consider `CCN1CCN(C(c2nc(C(=O)OC)cc3c2[nH]c2ccccc23)c2nnnn2C(C)(C)C)CC1` (stereo not drawn), for which the EC50 result was “Not Active”.

As to `COC(=O)c1cc2c([nH]c3ccccc32)c(C(NCc2ccc(Cl)c(Cl)c2)c2nnnn2C(C)(C)C)n1` (stereo not drawn), the EC50 entry is on record as “Not Active”.

Turning to `COC(=O)c1cc2c([nH]c3ccccc32)c(C(NCc2ccc(C)cc2)c2nnnn2C(C)(C)C)n1` (stereo not drawn), the EC50 result is “Not Active”.

`COC(=O)c1cc2c([nH]c3ccccc32)c(C(NC(C)(C)C)c2nnnn2C(C)(C)C)n1` (stereo not drawn): the EC50 entry is reported as “Not Active”.

`CCOC(=O)c1cc2c([nH]c3ccccc32)c(C(c2nnnn2C(C)(C)C)N2CCN(Cc3ccc4c(c3)OCO4)CC2)n1` (stereo not drawn): the EC50 entry was “Not Active”.

Turning to `CCOC(=O)c1cc2c([nH]c3ccccc32)c(C(c2nnnn2C(C)(C)C)N2CCN(c3ccc(F)cc3)CC2)n1` (stereo not drawn), the EC50 entry is “Not Active”.

`CCOC(=O)c1cc2c([nH]c3ccccc32)c(C(c2nnnn2C(C)(C)C)N2CCN(C(=O)c3ccco3)CC2)n1` (stereo not drawn): the EC50 result was “Not Active”.

Consider `COC(=O)CNC(c1nc(C(=O)OC)cc2c1[nH]c1ccccc12)c1nnnn1C(C)(C)C` (stereo not drawn), for which the EC50 result was “Not Active”.

Consider `CCOC(=O)c1cc2c([nH]c3ccccc32)c(C(NC(C)(C)C)c2nnnn2C(C)(C)C)n1` (stereo not drawn), for which the EC50 entry is on record as “Not Active”.

Tested on in the next data set: not listed separately
As to the kind of experiment: Increase in Runx2 mRNA expression in Sprague-Dawley rat calvarial osteoblasts at 100 pM by RT-PCR method relative to control. The format is functional, Calvarial osteoblast.
Details: not given
Consider `COC(=O)c1cc2c([nH]c3ccccc32)c(C(c2nnnn2C(C)(C)C)N2CCN(c3ncccn3)CC2)n1` (stereo not drawn), for which the “fold change (FC)” value is given as 1.8 - 4.6.

On to `CCOC(=O)c1cc2c([nH]c3ccccc32)c(C=O)n1`, for which the “fold change (FC)” value is given as 1.8 - 4.6.

A further data set relates to Calvarial osteoblast. As to the kind of experiment: Osteogenic activity in Sprague-Dawley rat calvarial osteoblasts assessed as mineralized nodule formation at 100 pM after 21 days by alizarin red-S staining based light microscopic method. In kind it is functional, cell-based.
Details: not given
The method in brief: as §2
As to `COC(=O)c1cc2c([nH]c3ccccc32)c(C(c2nnnn2C(C)(C)C)N2CCN(c3ncccn3)CC2)n1` (stereo not drawn), the result was Active.

Tested on in the next data set: not listed separately
The data set is described as follows: Induction of osteoblast differentiation in Sprague-Dawley rat calvarial osteoblasts assessed as alkaline phosphatase activity at 100 pM after 48 hrs using PNPP as substrate by spectrophotometric method relative to control. In kind it is functional.
Details: not given
The method in brief:
as §3
In the case of `COC(=O)c1cc2c([nH]c3ccccc32)c(C(NCc2ccccc2)c2nnnn2C(C)(C)C)n1` (stereo not drawn), the maximal response (Emax) at 0.0001 µM worked out at 29%.

In the case of `COC(=O)c1cc2c([nH]c3ccccc32)c(C(c2nnnn2C(C)(C)C)N2CCN(c3ncccn3)CC2)n1` (stereo not drawn), the Emax at 0.0001 µM was 80%.

Take `CCOC(=O)c1cc2c([nH]c3ccccc32)c(C=O)n1`: the Emax at 0.0001 µM was found to be 65%.

In a further data set the test system is Calvarial osteoblast. As to the kind of experiment: Increase in OCN protein expression in Sprague-Dawley rat calvarial osteoblasts at 100 pM after 48 hrs by Western blot analysis. In kind it is functional, cell-based.
Details: not given
The method in brief: (§4)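 Rat calvarial osteoblasts (pooled 1–2-day pups, collagenase/dispase digests) at 60–70% confluence treated 48 h. Whole-cell lysates immunoblotted with primary antibody overnight at 4 °C, then HRP secondary, with ECL detection. Densitometry gives fold change normalized to β-actin versus untreated cells. Mean ± SEM of three independent experiments.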
Regarding `COC(=O)c1cc2c([nH]c3ccccc32)c(C(c2nnnn2C(C)(C)C)N2CCN(c3ncccn3)CC2)n1` (stereo not drawn), the result was Active.

For the compound `CCOC(=O)c1cc2c([nH]c3ccccc32)c(C=O)n1`, the result was Active.

The next data set concerns Calvarial osteoblast. As to the kind of experiment: Induction of osteoblast differentiation in Sprague-Dawley rat calvarial osteoblasts assessed as alkaline phosphatase activity at 0.000001 to 1 uM after 48 hrs using PNPP as substrate by spectrophotometric method relative to control. The format is functional, cell-based.
Details: not given
In outline: as §3
In the case of `CCOC(=O)c1cc2c([nH]c3ccccc32)c(C(c2nnnn2C(C)(C)C)N2CCOCC2)n1` (stereo not drawn), the Emax result was “inactive”.

As to `COC(=O)c1cc2c([nH]c3ccccc32)c(C(NCc2ccc(Cl)c(Cl)c2)c2nnnn2C(C)(C)C)n1` (stereo not drawn), the Emax entry is “inactive”.

For the compound `COC(=O)c1cc2c([nH]c3ccccc32)c(C(NCc2ccc(C)cc2)c2nnnn2C(C)(C)C)n1` (stereo not drawn), the Emax result is “inactive”.

Turning to `COC(=O)c1cc2c([nH]c3ccccc32)c(C(NC(C)(C)C)c2nnnn2C(C)(C)C)n1` (stereo not drawn), the Emax result was “inactive”.

Consider `CCOC(=O)c1cc2c([nH]c3ccccc32)c(C(c2nnnn2C(C)(C)C)N2CCN(Cc3ccc4c(c3)OCO4)CC2)n1` (stereo not drawn), for which the Emax entry is “inactive”.

`CCOC(=O)c1cc2c([nH]c3ccccc32)c(C(c2nnnn2C(C)(C)C)N2CCN(c3ccc(F)cc3)CC2)n1` (stereo not drawn): the Emax result is “inactive”.

Take `CCOC(=O)c1cc2c([nH]c3ccccc32)c(C(c2nnnn2C(C)(C)C)N2CCN(C(=O)c3ccco3)CC2)n1` (stereo not drawn): the Emax result was “inactive”.

Regarding `COC(=O)CNC(c1nc(C(=O)OC)cc2c1[nH]c1ccccc12)c1nnnn1C(C)(C)C` (stereo not drawn), the Emax entry was “inactive”.

As to `CCOC(=O)c1cc2c([nH]c3ccccc32)c(C(NC(C)(C)C)c2nnnn2C(C)(C)C)n1` (stereo not drawn), the Emax entry was “inactive”.

The next data set relates to Calvarial osteoblast. As to the kind of experiment: Increase in Runx2 protein expression in Sprague-Dawley rat calvarial osteoblasts at 100 pM after 48 hrs by Western blot analysis. In kind it is functional, cell-based.
Details: not given
In outline:
as §4
In the case of `COC(=O)c1cc2c([nH]c3ccccc32)c(C(c2nnnn2C(C)(C)C)N2CCN(c3ncccn3)CC2)n1` (stereo not drawn), the outcome was Active.

On to `CCOC(=O)c1cc2c([nH]c3ccccc32)c(C=O)n1`, for which the result was Active.

Another data set concerns Calvarial osteoblast. The data set is described as follows: Increase in BMP2 protein expression in Sprague-Dawley rat calvarial osteoblasts at 100 pM after 48 hrs by Western blot analysis. In kind it is functional, cell-based.
Details: not given
In outline:
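Rat calvarial osteoblasts at 60-70% confluence were treated 48 h. Whole-cell lysates were blotted, blocked in 5% milk, and probed with primary antibody overnight at 4 °C, then with HRP secondary and ECL detection. Densitometry was normalized to β-actin; fold change versus untreated cells, three independent experiments, mean ± SEM.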
With `COC(=O)c1cc2c([nH]c3ccccc32)c(C(c2nnnn2C(C)(C)C)N2CCN(c3ncccn3)CC2)n1` (stereo not drawn), the outcome was Active.

In the case of `CCOC(=O)c1cc2c([nH]c3ccccc32)c(C=O)n1`, the outcome was Active.
